Legend:
[1] = tested on: Osteoclast; assay: Inhibition of ICR mouse osteoclast differentiation at 1.0 ug/mL; type: functional
In short: (§1)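 Co-culture of bone marrow cells (femora, 6-week-old ddY mice; 2.5×10^5 cells/cm²) with calvarial osteoblastic cells (newborn ICR mice, collagenase digestion; 4 × 10⁴ cells/cm²) in α-MEM/10% FBS with 1,25(OH)₂D₃ (1 × 10⁻⁸ M) and dexamethasone (1 × 10⁻⁷ M). DMSO stocks (2 mg/mL) were filter-sterilized and added at 0.1 or 1.0 μg/mL. Medium was changed every 2 days. On day 6, cells were formaldehyde-fixed and TRAP-stained. TRAP(+) multinucleated cells with >6–7 nuclei were counted. Results are % inhibition versus control, as mean ± SD of three replicates, with Student's t-test.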

[2] = tested on: Osteoclast; assay: Inhibition of ICR mouse osteoclast differentiation at 0.1 ug/mL; type: functional; in short: as §1
[3] = tested on: Osteoclast; assay: Induction of mouse osteoclast apoptosis; type: functional, cell-based

For O=c1cc(-c2ccc(O)cc2)oc2cc(O)cc(O)c12 [APIGENIN], the inhibition at 1 µg/mL [1] was 65% and the inhibition at 0.1 µg/mL [2] was 45%.
O=c1cc(-c2ccc(O)cc2)oc2c(O)c(O)cc(O[C@@H]3O[C@H](CO)[C@@H](O)[C@H](O)[C@H]3O)c12 gave an inhibition at 1 µg/mL [1] of 86% and an inhibition at 0.1 µg/mL [2] of 63%.
In the case of O=c1c(O)c(-c2ccc(O)cc2)oc2cc(O)cc(O)c12 [KAEMPFEROL], the IC50 [3] is reported as 1.6 µM.
Compound C[C@@H]1O[C@@H](Oc2c(-c3ccc(O)c(O)c3)oc3cc(O)cc(O)c3c2=O)[C@H](O)[C@H](O)[C@H]1O [QUERCITRIN] has an inhibition at 1 µg/mL [1] of 67% and an inhibition at 0.1 µg/mL [2] of 56%.
In the case of COc1ccc(-c2oc3cc(O)cc(O)c3c(=O)c2O[C@@H]2O[C@H](CO[C@@H]3O[C@H](C)[C@@H](O)[C@H](O)[C@@H]3O)[C@@H](O)[C@H](O)[C@H]2O)cc1O, the inhibition at 1 µg/mL [1] is reported as 63% and the inhibition at 0.1 µg/mL [2] is reported as 40%.
O=c1c(O)c(-c2ccc(O)c(O)c2)oc2cc(O)cc(O)c12 [QUERCETIN] gave an IC50 [3] of 5.3 µM.
C[C@H]1O[C@@H](OC[C@H]2O[C@@H](Oc3c(-c4ccc(O)cc4)oc4cc(O)cc(O)c4c3=O)[C@H](O)[C@@H](O)[C@@H]2O)[C@@H](O)[C@@H](O)[C@@H]1O gave an inhibition at 1 µg/mL [1] of 85% and an inhibition at 0.1 µg/mL [2] of 68%.
CC(=O)OC[C@H]1O[C@@H](Oc2c(-c3ccc(O)c(O)c3)oc3cc(O)cc(O)c3c2=O)[C@H](O)[C@@H](O)[C@@H]1O gave an inhibition at 1 µg/mL [1] of 65% and an inhibition at 0.1 µg/mL [2] of 51%.

— ChEMBL document CHEMBL1141351, “Inhibitors of osteoclast differentiation from Cephalotaxus koreana” (J Nat Prod, 2007)
